# “And” between values parts separate entries of the source, which are not always exact repeats. Equal values may be shown once.
# Test system: HEK-293T
# Experiment: Multiplex assay against HEK293T
# Type: toxicity, cell-based
# Settings: human, 12 h, 1 µM, compound concentration 1 uM
# Outline: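 Tubulin, mitochondrial-mass and membrane-permeability phenotypes are per cents of healthy-nucleus cells. Cells were gated by CellPathfinder machine learning into Hoechst high-intensity objects or normal cells, normal cells into healthy, pyknosed or fragmented nuclei, and pyknosed cells into mitotic or apoptotic. Before that, live cells stained at seeding with Hoechst33342, BioTracker Green Microtubule Cytoskeleton Dye, MitoTracker Red and Annexin V Alexa Fluor 680 were imaged on a CQ1 microscope at 37°C and 5% CO2 after compound addition.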
SMILES,Population Apoptotic (%),Population Fragmented Nuclei (%),Population Hoechst High Intensity Objects (%),Population Membrane Permeable-Phenotype (%),Population Mitotic Cells (%),Population Normal (%),Population Pyknosed Nuclei (%),Total Cell Count,Population Healthy Nuclei (%),Population Mitochondria Different-Phenotype (%)
COCCNc1nc2ccc(C#CC3(O)CCCCC3)cc2n1-c1ccnc(N)n1,9.87% and 12.26%,1.33% and 5.34%,0%,1.82% and 0%,90.13% and 87.74%,100%,40.32% and 80.92%,377 and 131,–,–
CC(C)C[C@H](NC(=O)c1cc2ccccc2s1)C(=O)N1CCN(C(=O)[C@H](CO)NS(=O)(=O)c2ccc(Cl)cc2Cl)CC1,10.07% and 13.45%,3.47% and 8.64%,0.31% and 0%,1.8% and 0%,89.93% and 86.55%,99.69% and 100%,43.85% and 73.46%,318 and 162,52.68% and 17.9%,37.13% and 31.03%
CNc1nc(NCc2ncccn2)c2c(-c3ccc4ncccc4c3)c[nH]c2n1,9.22% and 10.1%,2.26% and 3.88%,0.25% and 0%,0.81% and 0%,90.78% and 89.9%,99.75% and 100%,35.43% and 76.74%,–,–,–
Cl.Clc1cc2cc(c1)-c1cnn3ccc(nc13)NCCOCCO2,7.52% and 9.38%,1.41% and 6.41%,0%,0.46% and 0%,92.48% and 90.62%,100%,37.46% and 82.05%,355 and 156,–,39.63% and 22.22%

# Same assay, conditions: human, 12 h, 1 µM, compound concentration 1 uM
row,SMILES,Population Tubulin-Different-Phenotype (%)
1,CC(C)C[C@H](NC(=O)c1cc2ccccc2s1)C(=O)N1CCN(C(=O)[C@H](CO)NS(=O)(=O)c2ccc(Cl)cc2Cl)CC1,16.17% and 48.28%

# Same assay, conditions: human, 12 h, 10 µM, compound concentration 10 uM
SMILES,Population Apoptotic (%),Population Fragmented Nuclei (%),Population Hoechst High Intensity Objects (%),Population Membrane Permeable-Phenotype (%),Population Mitotic Cells (%),Population Normal (%),Population Pyknosed Nuclei (%),Population Tubulin-Different-Phenotype (%),Total Cell Count,Population Healthy Nuclei (%)
COCCNc1nc2ccc(C#CC3(O)CCCCC3)cc2n1-c1ccnc(N)n1,17.15% and 7.53%,0.29% and 2.41%,0%,0%,82.85% and 92.47%,100%,68.29% and 87.95%,29.09% and 56.25%,350 and 166,–
CC(C)C[C@H](NC(=O)c1cc2ccccc2s1)C(=O)N1CCN(C(=O)[C@H](CO)NS(=O)(=O)c2ccc(Cl)cc2Cl)CC1,19.05% and 16.13%,2.43% and 2.16%,0.69% and 0%,0.88% and 0%,80.95% and 83.87%,99.31% and 100%,58.33% and 89.21%,87.61% and 58.33%,290 and 139,–
CNc1nc(NCc2ncccn2)c2c(-c3ccc4ncccc4c3)c[nH]c2n1,13.38% and 23.23%,2.88% and 3.98%,0.64% and 0%,0%,86.62% and 76.77%,99.36% and 100%,45.51% and 88.07%,20.5% and 42.86%,314 and 176,–
Cl.Clc1cc2cc(c1)-c1cnn3ccc(nc13)NCCOCCO2,20.33% and 8.33%,2.02% and 1.83%,0% and 0.61%,1.19% and 2.44%,79.67% and 91.67%,100% and 99.39%,41.41% and 73.17%,–,297 and 165,56.57% and 25%

# Same assay, conditions: human, 12 h, 10 µM, compound concentration 10 uM
row,SMILES,Population Mitochondria Different-Phenotype (%)
1,Cl.Clc1cc2cc(c1)-c1cnn3ccc(nc13)NCCOCCO2,35.71% and 26.83%

# Same assay, conditions: human, 24 h, 1 µM, compound concentration 1 uM
SMILES,Population Apoptotic (%),Population Fragmented Nuclei (%),Population Healthy Nuclei (%),Population Hoechst High Intensity Objects (%),Population Membrane Permeable-Phenotype (%),Population Mitochondria Different-Phenotype (%),Population Mitotic Cells (%),Population Normal (%),Population Pyknosed Nuclei (%),Population Tubulin-Different-Phenotype (%)
COCCNc1nc2ccc(C#CC3(O)CCCCC3)cc2n1-c1ccnc(N)n1,11.24% and 8.33%,1.68% and 2.99%,69.92% and 32.34%,0% and 0.6%,2.88% and 1.85%,12.5% and 16.67%,88.76% and 91.67%,100% and 99.4%,28.4% and 64.67%,6.49% and 5.56%
CC(C)C[C@H](NC(=O)c1cc2ccccc2s1)C(=O)N1CCN(C(=O)[C@H](CO)NS(=O)(=O)c2ccc(Cl)cc2Cl)CC1,16.78% and 26.05%,1.48% and 4.6%,67.09% and 27.01%,0%,2.83% and 2.13%,27.67% and 38.3%,83.22% and 73.95%,100%,31.43% and 68.39%,38.68% and 19.15%
CNc1nc(NCc2ncccn2)c2c(-c3ccc4ncccc4c3)c[nH]c2n1,7.44% and 13.04%,1.55% and 3.01%,79.72% and 45.11%,0.15% and 0%,0.78% and 0%,15.34% and 13.33%,92.56% and 86.96%,99.85% and 100%,18.73% and 51.88%,9.13% and 10%
Cl.Clc1cc2cc(c1)-c1cnn3ccc(nc13)NCCOCCO2,18.58% and 9.43%,0.93% and 4.73%,–,0%,1.19% and 0%,17.58% and 22.86%,81.42% and 90.57%,100%,–,11.16% and 5.71%

# Same assay, conditions: human, 24 h, 1 µM, compound concentration 1 uM
row,SMILES,Total Cell Count
1,CC(C)C[C@H](NC(=O)c1cc2ccccc2s1)C(=O)N1CCN(C(=O)[C@H](CO)NS(=O)(=O)c2ccc(Cl)cc2Cl)CC1,474 and 174

# Same assay, conditions: human, 24 h, 10 µM, compound concentration 10 uM
SMILES,Population Apoptotic (%),Population Fragmented Nuclei (%),Population Hoechst High Intensity Objects (%),Population Membrane Permeable-Phenotype (%),Population Mitochondria Different-Phenotype (%),Population Mitotic Cells (%),Population Normal (%),Population Pyknosed Nuclei (%),Population Tubulin-Different-Phenotype (%),Total Cell Count
COCCNc1nc2ccc(C#CC3(O)CCCCC3)cc2n1-c1ccnc(N)n1,30% and 31.16%,0.22% and 1.23%,0.22% and 0%,1% and 0%,22.89% and 17.39%,70% and 68.84%,99.78% and 100%,55.31% and 84.66%,37.81% and 21.74%,453 and 163
CC(C)C[C@H](NC(=O)c1cc2ccccc2s1)C(=O)N1CCN(C(=O)[C@H](CO)NS(=O)(=O)c2ccc(Cl)cc2Cl)CC1,47.8% and 42.62%,3.25% and 4.03%,0.65% and 0%,0% and 4.76%,74.82% and 42.86%,52.2% and 57.38%,99.35% and 100%,51.62% and 81.88%,100% and 90.48%,310 and 149
CNc1nc(NCc2ncccn2)c2c(-c3ccc4ncccc4c3)c[nH]c2n1,21.74% and 18.6%,2.16% and 2.65%,0%,2.22% and 7.27%,39.37% and 32.73%,78.26% and 81.4%,100%,–,28.89% and 25.45%,416 and 189
Cl.Clc1cc2cc(c1)-c1cnn3ccc(nc13)NCCOCCO2,25.26% and 16.38%,2.17% and 2.23%,0%,0.75% and 0%,30.19% and 10.17%,74.74% and 83.62%,100%,25.82% and 64.8%,9.81% and 5.08%,368 and 179

# Same assay, conditions: human, 24 h, 10 µM, compound concentration 10 uM
row,SMILES,Population Healthy Nuclei (%)
1,CNc1nc(NCc2ncccn2)c2c(-c3ccc4ncccc4c3)c[nH]c2n1,75.72% and 29.1%
2,Cl.Clc1cc2cc(c1)-c1cnn3ccc(nc13)NCCOCCO2,72.01% and 32.96%

# Same assay, conditions: human, 48 h, 1 µM, compound concentration 1 uM
SMILES,Population Apoptotic (%),Population Fragmented Nuclei (%),Population Healthy Nuclei (%),Population Hoechst High Intensity Objects (%),Population Membrane Permeable-Phenotype (%),Population Mitochondria Different-Phenotype (%),Population Mitotic Cells (%),Population Normal (%),Population Pyknosed Nuclei (%)
COCCNc1nc2ccc(C#CC3(O)CCCCC3)cc2n1-c1ccnc(N)n1,6.04% and 14.1%,1.77% and 1.97%,86.69% and 67.32%,0.06% and 0%,6.87% and 2.34%,9.94% and 24.56%,93.96% and 85.9%,99.94% and 100%,11.53% and 30.71%
CC(C)C[C@H](NC(=O)c1cc2ccccc2s1)C(=O)N1CCN(C(=O)[C@H](CO)NS(=O)(=O)c2ccc(Cl)cc2Cl)CC1,11.27% and 26%,1.67% and 1.87%,84.35% and 51.4%,0.1% and 0.47%,6.07% and 4.55%,35.82% and 54.55%,88.73% and 74%,99.9% and 99.53%,–
CNc1nc(NCc2ncccn2)c2c(-c3ccc4ncccc4c3)c[nH]c2n1,–,3.92% and 2.35%,88.02% and 64.71%,0% and 0.58%,3.68% and 0.91%,13.1% and 22.73%,93.46% and 80.36%,100% and 99.42%,–
Cl.Clc1cc2cc(c1)-c1cnn3ccc(nc13)NCCOCCO2,–,3.48% and 1.96%,87.01% and 64.71%,0% and 0.97%,5.92% and 3.03%,15.1% and 25%,97.71% and 83.82%,100% and 99.03%,–

# Same assay, conditions: human, 48 h, 10 µM, compound concentration 10 uM
SMILES,Population Apoptotic (%),Population Fragmented Nuclei (%),Population Healthy Nuclei (%),Population Hoechst High Intensity Objects (%),Population Membrane Permeable-Phenotype (%),Population Mitochondria Different-Phenotype (%),Population Mitotic Cells (%),Population Normal (%),Population Pyknosed Nuclei (%),Population Tubulin-Different-Phenotype (%)
COCCNc1nc2ccc(C#CC3(O)CCCCC3)cc2n1-c1ccnc(N)n1,18.78% and 26.09%,0.76% and 2.91%,68.15% and 30.1%,0.25% and 0%,2.79% and 1.61%,59.96% and 58.06%,81.22% and 73.91%,99.75% and 100%,31.09% and 66.99%,–
CC(C)C[C@H](NC(=O)c1cc2ccccc2s1)C(=O)N1CCN(C(=O)[C@H](CO)NS(=O)(=O)c2ccc(Cl)cc2Cl)CC1,55.17% and 79.57%,2.27% and 2.56%,64.87% and 37.82%,0.28% and 0%,1.31% and 1.69%,97.38% and 91.53%,44.83% and 20.43%,99.72% and 100%,32.86% and 59.62%,94.32% and 98.31%
CNc1nc(NCc2ncccn2)c2c(-c3ccc4ncccc4c3)c[nH]c2n1,10.91% and 21.43%,4.49% and 5.56%,86.38% and 55.56%,0% and 2.7%,2.12% and 5%,57.5% and 60%,89.09% and 78.57%,100% and 97.3%,–,–
Cl.Clc1cc2cc(c1)-c1cnn3ccc(nc13)NCCOCCO2,16.05% and 15.07%,3.95% and 2.66%,86.64% and 69.58%,0.12% and 0.75%,3.08% and 0%,26.54% and 19.13%,83.95% and 84.93%,99.88% and 99.25%,9.41% and 27.76%,–

# Same assay, conditions: human, 48 h, 10 µM, compound concentration 10 uM
row,SMILES,Total Cell Count
1,CC(C)C[C@H](NC(=O)c1cc2ccccc2s1)C(=O)N1CCN(C(=O)[C@H](CO)NS(=O)(=O)c2ccc(Cl)cc2Cl)CC1,354 and 156

# Source: ChEMBL document CHEMBL5724801, “EUbOPEN Chemogenomics Library - Multiplex” (2024)
